Measurements published in ChEMBL document CHEMBL1795280, “Design, synthesis and activity of a potent, selective series of N-aryl pyridinone inhibitors of p38 kinase” (Bioorg Med Chem Lett, 2011).

Tests used:
[1] = Metabolic stability in human liver microsomes assessed as compound remaining at 2 uM after 45 mins by LC/MS analysis; type: ADME, Microsome; settings: read-out: Stability
[2] = target: Mitogen-activated protein kinase 14 (Homo sapiens, UniProt Q16539); assay: Inhibition of p38alpha assessed as phosphorylation of […] after 60 mins by fluorescence assay
Chain of Mitogen-activated protein kinase 14 (Q16539 whole entry): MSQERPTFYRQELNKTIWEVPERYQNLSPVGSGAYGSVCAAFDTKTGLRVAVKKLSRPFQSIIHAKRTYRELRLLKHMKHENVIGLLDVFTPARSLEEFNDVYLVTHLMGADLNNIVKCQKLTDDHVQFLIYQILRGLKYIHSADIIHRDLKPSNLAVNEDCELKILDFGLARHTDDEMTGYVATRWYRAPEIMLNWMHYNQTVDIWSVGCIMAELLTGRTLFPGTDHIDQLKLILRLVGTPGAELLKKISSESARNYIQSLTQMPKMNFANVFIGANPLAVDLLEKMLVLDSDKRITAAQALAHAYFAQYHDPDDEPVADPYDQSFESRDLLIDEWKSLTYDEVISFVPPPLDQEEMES
How it was run: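 Cascade assay in which activated p38α (6 pM final) activates unactivated MK2 (1 nM), which phosphorylates FITC-labelled Hsp27 peptide (1 nM) with […]. Inhibitor 0.2–10,000 nM. Room temperature, 60 min, EDTA quench. Phospho-peptide quantified by Caliper LabChip; IC50.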

PBMC = assay: Antiinflammatory activity in human PBMC assessed as inhibition of LPS-induced TNFalpha production treated 1 hr before LPS challenge measured after 18 hrs; type: functional, cell-based
How it was run: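 PBMCs isolated by Ficoll from heparinized blood of two healthy donors, in DMEM with 5% endotoxin-free FBS, 2.5 × 10⁵ cells/well. Pretreated 1 h with compound (0.0001–25 µM range), then stimulated 18 h with 22 ng/ml LPS. Final DMSO 0.25%. Secreted TNFα measured by MSD; IC50 reported.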

Rattus norvegicus [3] = assay: Antiinflammatory activity in Lewis rat assessed as inhibition of LPS-induced TNFalpha production at 15 mg/kg, po administered 4 hrs before LPS challenge by ELISA
[4] = Metabolic stability in rat liver microsomes assessed as compound remaining at 2 uM after 45 mins by LC/MS analysis; type: ADME, Microsome; settings: read-out: Stability
[5] = Half life in iv and po dosed Sprague-Dawley rat; type: ADME, organism-based; settings: in vivo
Rattus norvegicus [6] = assay: Antiinflammatory activity in Lewis rat assessed as inhibition of LPS-induced TNFalpha production at 5 mg/kg, po administered 6 hrs before LPS challenge by ELISA; type: functional
How it was run: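 Adult male Lewis rats (225–250 g), fasted 18 h with free access to water. Compound or vehicle given by oral gavage (1 mL). LPS (E. coli 0111:B4) given 1 mg/kg i.v. in saline 2, 4 or 6 h later. Serum taken by cardiac puncture 90 min after LPS. TNFα quantified against a recombinant rat TNF standard curve with a four-parameter fit. Two vehicle groups per experiment, three experiments.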

[7] = Solubility of the compound; type: physicochemical
[8] = Clearance in iv and po dosed Sprague-Dawley rat; type: ADME, organism-based; settings: in vivo
[9] = Bioavailability in iv and po dosed Sprague-Dawley rat; type: ADME, organism-based; settings: in vivo

remaining at 0.75 h, 2 µM [1] [%] | IC50 [2] [nM] | remaining at 0.75 h, 2 µM [4] [%] | half-life [5] [h] | solubility [7] [µg/mL] | clearance [8] [mL/min/kg] | bioavailability [9] [%] | Compound | IC50 (PBMC) [nM] | inhibition in vivo at 15 mg/kg (Rattus norvegicus [3]) [%] | inhibition in vivo at 5 mg/kg (Rattus norvegicus [6]) [%]
0 | 6 | 0 |  |  |  |  | CN(C)Cc1cc(OCc2ccc(F)cc2F)c(Br)c(=O)n1-c1c(F)cccc1F | 50 | 69 | 
74 | 4 | 87 | 1.8 | < 10 | 12.8 | 21 | Cc1cc(OCc2ccc(F)cc2F)c(Cl)c(=O)n1-c1c(F)cccc1F | 17 |  | 83
